The first data set has as its system Rattus norvegicus. Description: Gastric emptying of phenol red semisolid meal in rats at dose of 2.0 mg/kg, administered perorally. The class given is functional. The note with it: route oral.
For `CCOc1cc(N)c(Cl)cc1C(=O)NCC1CN(Cc2ccc(F)c(F)c2)CCO1` (stereo unspecified), the GE was 46%.
Still for that read-out and setting: the figure for `COc1cc(N)c(Cl)cc1C(=O)NCC1CN(Cc2ccc(F)cc2)CCO1` (stereo unspecified) is 38%; for `CCOc1cc(N)c(Cl)cc1C(=O)NCC1CN(Cc2ccccc2C#N)CCO1` (stereo unspecified) it is 29%.
`COc1cc(N)c(Cl)cc1C(=O)NCC1CN(Cc2ccc([N+](=O)[O-])cc2)CCO1` (stereo unspecified) registered a GE of 22%.
`CCOc1cc(N)c(Cl)cc1C(=O)NCC1CN(Cc2ccc(C(=O)OC)cc2)CCO1` (stereo unspecified) showed a GE of 52%.
Still for that read-out and setting: the same measure for `CCOc1cc(NC=O)c(Cl)cc1C(=O)NCC1CN(Cc2ccc(F)cc2)CCO1` (stereo unspecified): 33%.
Same read-out and setting: the figure for `COc1cc(N)c(Cl)cc1C(=O)NCC1CN(Cc2ccc(N)cc2)CCO1` (stereo unspecified) is 17%.
As to `COc1cc(N)c(Cl)cc1C(=O)NCC1CN(Cc2ccc(C(F)(F)F)cc2)CCO1` (stereo unspecified), the GE worked out at 23%.
Still for that read-out and setting: the figure for `COc1cc(N)c(Cl)cc1C(=O)NCC1CN(Cc2cccc(F)c2)CCO1` (stereo unspecified) is 30%; for `COc1cc(N)c(Cl)cc1C(=O)NCC1CN(Cc2ccccc2C#N)CCO1` (stereo unspecified) it is 43%.
Regarding `COc1cc(N)c(Cl)cc1C(=O)NCC1CN(C(c2ccccc2)c2ccccc2)CCO1` (stereo unspecified), the GE is 15%.
With `CCOc1cc(N)c(Cl)cc1C(=O)NCC1CN(Cc2ccccc2F)CCO1` (stereo unspecified), the GE is given as 60%.
Still for that read-out and setting: the figure for `CCOc1cc(N)c(Cl)cc1C(=O)NCC1CN(Cc2ccc(Cl)cc2[N+](=O)[O-])CCO1` (stereo unspecified) is 47%; for `CCOc1cc(N)c(Cl)cc1C(=O)NCC1CN(C(C)c2ccc(Cl)cc2)CCO1` (stereo unspecified) it is 33%; for `CCOc1cc(N)c(Cl)cc1C(=O)NCC1CN(Cc2cccc(C#N)c2)CCO1` (stereo unspecified) it is 33%.
`COc1cccc(CN2CCOC(CNC(=O)c3cc(Cl)c(N)cc3OC)C2)c1` (stereo unspecified) registered a GE of 10%.
Still for that read-out and setting: the same measure for `COc1ccc(CN2CCOC(CNC(=O)c3cc(Cl)c(N)cc3OC)C2)cc1` (stereo unspecified): 10%; for `CCOc1cc(N)c(Cl)cc1C(=O)NCC1CN(CCCc2ccccc2)CCO1` (stereo unspecified): 18%.
On to `CCOc1cc(N)c(Cl)cc1C(=O)NCC1CN(Cc2ccc(C(=O)O)cc2)CCO1` (stereo unspecified), for which the GE is given as 13%.
The compound `CCOc1cc(N)c(Cl)cc1C(=O)NCC1CN(Cc2ccccc2Cl)CCO1` (stereo unspecified) came in with a GE of 51%.
Still for that read-out and setting: the same measure for `CCOc1cc(N)c(Cl)cc1C(=O)NCC1CN(Cc2cc(F)cc(F)c2)CCO1` (stereo unspecified): 52%.
Still for that read-out and setting: the same measure for `CCOc1cc(N)c(Cl)cc1C(=O)NCC1CN(CCCCc2ccccc2)CCO1` (stereo unspecified): 47%; for `COc1cc(N)c(Cl)cc1C(=O)NCC1CN(Cc2ccc(Cl)c(Cl)c2)CCO1` (stereo unspecified): 16%; for `CCOc1cc(N)c(Cl)cc1C(=O)NCC1C[N+]([O-])(Cc2ccccc2Cl)CCO1` (stereo unspecified): 52%.
Still for that read-out and setting: the figure for `COc1cc(N)c(Cl)cc1C(=O)NCC1CN(Cc2ccccc2F)CCO1` (stereo unspecified) is 28%.
As for `CCOc1cc(N)c(Cl)cc1C(=O)NCC1CN(Cc2c(F)c(F)c(F)c(F)c2F)CCO1` (stereo unspecified), the GE is recorded as 23%.
Same read-out and setting: the same measure for `COc1cc(N)c(Cl)cc1C(=O)NCC1CN(Cc2ccc(C)cc2)CCO1` (stereo unspecified): 11%; for `COc1cc(N)c(Cl)cc1C(=O)NCC1CN(Cc2ccc(Br)cc2)CCO1` (stereo unspecified): 15%; for `CCOc1cc(N)c(Cl)cc1C(=O)NCC1CN(Cc2cccc(F)c2)CCO1` (stereo unspecified): 54%.
In the case of `COc1cc(N)c(Cl)cc1C(=O)NCC1CN(Cc2c(C)cc(C)cc2C)CCO1` (stereo unspecified), the GE was found to be 5%.
For `COc1cc(N)c(Cl)cc1C(=O)NCC1CN(C(C)c2ccc(F)cc2)CCO1` (stereo unspecified), the GE worked out at 13%.
`COc1cc(N)c(Cl)cc1C(=O)NCC1CN(CCc2ccccc2)CCO1` (stereo unspecified) yielded a GE of 29%.
Still for that read-out and setting: the same measure for `CCOc1cc(N)c(Cl)cc1C(=O)NCC1C[N+](C)(Cc2ccccc2Cl)CCO1.[I-]` (stereo unspecified): 34%; for `COc1cc(N)c(Cl)cc1C(=O)NCC1CN(Cc2ccc(C(=O)O)cc2)CCO1` (stereo unspecified): 18%.

The next data set deals with Mus musculus. Kind of data set: Toxicity tested in mouse and expressed as number of dead mouse / number of mouse used after a dose of 1.0 g/kg perorally; + slight toxicity. Format: organism-based. The conditions noted are these: in vivo, po, 1000 mg/kg. An outline of the steps: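 Male ddY mice (18–25 g), groups of 10, given test compound dissolved or suspended in 0.5% tragacanth solution at a single oral dose of 1.0 g/kg. Mortality observed over 7 days after dosing and scored as dead/used per group; + corresponds to 0–2/10 dead.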
As to `COc1cc(N)c(Cl)cc1C(=O)NCC1CN(Cc2ccccc2C#N)CCO1` (stereo unspecified), the Acute toxicity result is “slight toxicity”.
Same read-out and setting: the entry for `CCOc1cc(N)c(Cl)cc1C(=O)NCC1CN(Cc2ccccc2Cl)CCO1` (stereo unspecified) is “slight toxicity”.

For the origin of these results see ChEMBL document CHEMBL1125819, “Novel benzamides as selective and potent gastrokinetic agents. 2. Synthesis and structure-activity relationships of 4-amino-5-chloro-2-ethoxy-N-[[4-(4-fluorobenzyl)-2- morpholinyl]methyl] benzamide citrate (AS-4370) and related compounds” (J Med Chem, 1991).
